Sampled rows, rich in hits. Any-hit rate of the full collection: about 2.1%.
STAT3 inh – STAT3 signaling inhibition; hit rate 0.89% among 190,000; AID 862; inhibition, % at 5.5 µM; U3A cells, IL-6 STAT3-luciferase reporter, luminescence; host cell line lacks STAT1;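 active means inhibition above the mean inhibition across all screened compounds plus 3 SD, cut at about 44% in these data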;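 further: 0% = DMSO only wells and 100% = 100 µM nifuroxazide control wells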
STAT1 inh – STAT1 signaling inhibition; AID 920; hit rate 0.35% among 200,000; inhibition, % at 5.5 µM; NIH 3T3 STAT1-luciferase reporter, IFN-gamma, luminescence;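 active means inhibition above a set limit, the mean inhibition across all tested compounds plus 3 SD, cut at about 34% in these data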;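 further: 0% = IFN-gamma with DMSO and 100% = IFN-gamma with 300 µM nifuroxazide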
TNF death inh – TNF-alpha cell death inhibition in Jurkat FADD-/- cells; activation (protection from cell death), % at 10 µM; hit rate 0.068% among 220,000; Jurkat FADD-/- TNF necroptosis rescue, ATP luminescence, 24 h; 0 = TNF only, 100 = no-TNF cells;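 active means activation, meaning protection from cell death, of at least 50% relative to plate controls; inactive means activation below 50%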;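 further: necroptosis triggered by 40 ng/mL TNF-alpha added together with compound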
zVAD death inh – L929 zVAD cell death inhibition. L929 zVAD necroptosis rescue, ATP luminescence, 24 h; with zVAD 60 µM. viability rescue, % at 10 µM. hit rate 0.38% among 220,000;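 active means activation, scaled between plate controls, above about 75%, limit read from the data; inactive means activation under that limit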;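 further: 0% = zVAD with DMSO and 100% = DMSO alone without zVAD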
STAT3 act-1 – increases IL-6 driven STAT3 reporter signal; activation (% of control), % at 5.6 µM; hit rate 0.91% among 190,000; U3A cells, IL-6 STAT3-luciferase reporter, luminescence; 100% = signal with IL-6 EC80 alone;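 active means activation above the screen-wide mean of compound activation plus 3 SD, cut at about 130% in these data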;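 further: 0% = background luminescence of wells with medium and substrate only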
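Material: STAT1-lacking human U3A cells, STAT3 luciferase reporter | Benchmarks: IL-6-only wells as 100% reference | Probe or stimulus: IL-6 (33 ng/mL) | Timing: Compound 1 h, then IL-6 6 h at 37 °C | Detection: Luminescence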
STAT3 act-2 – STAT3 activation, confirmation assay. hit rate 64% among 1,200. U3A STAT3-luciferase reporter, IL-6 potentiation, luminescence; U3A cells lack STAT1; 100 means same as IL-6 alone. shares compounds with STAT3 act-1. potentiation (% of control), % at 5.7 µM;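 active means percent activation of the STAT3 luciferase reporter above a set limit taken from the earlier primary screen, cut at about 130% in these data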;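 further: 0% = background signal of medium plus substrate and 100% = median of IL-6 with DMSO wells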
NFkB act STAT3ct – counter-screen for STAT3 activators: NF-kappaB activation; human cells, NF-kappaB reporter activation; hit rate 11% among 1,200; shares compounds with STAT3 act-1; activation (% of control), % at 5.7 µM; in the data active means activation above about 120%;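 further: reporter induced by TNF-alpha stimulation; 100% = median of stimulated DMSO wells and 0% = no signal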
STAT1 act – STAT1 activation in STAT3 activator counter-screen | shares compounds with STAT3 act-1 | NIH 3T3 STAT1-luciferase reporter, IFN-gamma, luminescence | activation (% of control), % at 5.7 µM | hit rate 13% among 1,200;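 active means activation above the solvent-only control well mean plus 3 SD, set per screening run, cut at about 120% in these data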;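 further: 100% = IFN-gamma with DMSO median signal so 100% means no change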
* = called active by the depositor; / = not tested or not shown.

SMILES | STAT3 inh | STAT1 inh | TNF death inh | zVAD death inh | STAT3 act-1 | STAT3 act-2 | NFkB act STAT3ct | STAT1 act
CCOC(=O)C1(C(F)(F)F)N=C(c2ccccc2F)OC(N(C)C)=N1 (centres undefined) | / | / | 1 | 0 | / | / | / | /
COc1cccc(NC(=O)N2CCCC2C(=O)NC(C)C)c1 (centres undefined) | 4 | 9 | 0 | 0 | 102 | / | / | /
COc1ccc(CN(C(=O)c2cccs2)C(C(=O)NC2CCCCC2)c2ccc3ncccc3c2)cc1 (centres undefined) | -8 | 22 | -3 | 1 | 112 | / | / | /
CCC(=NCc1ccccc1)c1c(C(F)(F)F)[nH]n(-c2nc3ccccc3s2)c1=O | 28 | -13 | -1 | 0 | 75 | / | / | /
CCCOc1ccc(/C=N/Nc2ccccc2[N+](=O)[O-])c(O)c1 | 12 | -13 | -4 | 0 | 92 | / | / | /
O=C(NCCCN1CCOCC1)c1ccc2c(=O)n(CCc3ccccc3)c(=O)[nH]c2c1 | 17 | 0 | -2 | 0 | 89 | / | / | /
Cn1c(/N=C/c2cccs2)nc2ccccc21 | -55 | 1 | 0 | 0 | 147* | 122 | 98 | 94
CN(C)CCn1c(NC(=O)c2ccc(Cl)cc2)nc2ccccc21 | -76 | -26 | 0 | -1 | 164* | 157* | 119 | 123*
O=C(Nc1cnccn1)Nc1cccc(Cl)c1Cl | 19 | -6 | 0 | 15 | 86 | / | / | /
CC(C)CCNC(=O)Cc1ccccc1[N+](=O)[O-] | -47 | 10 | 4 | 0 | 150* | 128 | 102 | 96
Cc1nc([N+](=O)[O-])c(Br)n1Cc1ccc(Cl)c(Cl)c1 | -28 | 27 | -14 | 43 | 139* | 117 | 107 | 77
COc1ccc2c(c1)CCc1cc(C(=O)O)sc1-2 | / | / | 0 | -1 | / | / | / | /
O=C(Nc1ccccn1)c1ccc2ccccc2n1 | -50 | -12 | -7 | 0 | 147* | 180* | 128* | 164*
COc1ccc(-c2nc3scc(-c4ccccc4)n3n2)cc1 | -67 | 12 | -2 | 1 | 160* | 144* | 103 | 95
CCOc1ccccc1-n1nnnc1SCc1nc2ccccc2s1 | -70 | -17 | -1 | 0 | 166* | 156* | 119 | 128*
O=C(O)C(Cc1cc2ccccc2[nH]1)N1C(=O)C2CC=C(Cl)CC2C1=O (centres undefined) | -44 | 5 | -1 | 0 | 142* | 135* | 102 | 95
CC1=NOC(=O)/C1=C\c1ccc(-c2cccc(Cl)c2)o1 | -37 | -1 | -2 | 0 | 137* | 116 | 110 | 105
CCOC(=O)c1sc(NCc2ccco2)c(-c2nc3ccccc3s2)c1N | -65 | -2 | 3 | 10 | 158* | 136* | 101 | 104
CC1(C)CC(=O)N(CC(=O)NCc2ccccc2)c2ccccc2S1(=O)=O | 8 | 3 | 1 | 1 | 98 | / | / | /
CN(Cc1ccccc1)C(=O)c1[nH]cnc1C(=O)N[C@@H](CCCCNC(=O)OC(C)(C)C)C(=O)OC(C)(C)C | / | -2 | 1 | -1 | / | / | / | /
CC(C)(C)C(=O)Nc1nnc(CSCc2ccccc2F)s1 | 14 | 6 | 1 | -1 | 92 | / | / | /
CCN(C(=O)COC(=O)/C=C/c1ccccc1[N+](=O)[O-])C1CCS(=O)(=O)C1 (centres undefined) | -51 | 32 | 0 | 2 | 149* | 141* | 105 | 71
Clc1ccc2c(NCc3ccccn3)ncnc2c1 | -47 | -1 | 2 | 1 | 140* | 137* | 108 | 118
COc1ccccc1-c1nc2s/c(=C\c3cccs3)c(=O)n2n1 | -10 | 0 | 0 | 2 | 115 | / | / | /
CCOC(=O)c1cccnc1SCc1cc(=O)n2ccccc2n1 | -40 | 2 | -5 | 1 | 138* | 129 | 103 | 96
SMILES | STAT3 inh | STAT1 inh | TNF death inh | zVAD death inh | STAT3 act-1 | STAT3 act-2 | NFkB act STAT3ct | STAT1 act
CCc1nnc(NC(=O)c2cccc(S(=O)(=O)N3CCN(c4ccccc4)CC3)c2)s1 | 11 | -1 | 0 | 0 | 95 | / | / | /
Cc1ccsc1/C=C/c1ccc2cccc(O)c2n1 | -55 | 3 | -1 | 0 | 154* | 176* | 110 | 99
CC(C)CN(C(=O)CN1CCN(c2ccccc2F)CC1)c1c(N)n(CC(C)C)c(=O)[nH]c1=O | -2 | -1 | 0 | 1 | 104 | / | / | /
C=CCSC1=C(C#N)C(c2ccccc2C)CC(=O)N1 (centres undefined) | -3 | 2 | -2 | 0 | 107 | / | / | /
Cc1oc2c(cc(NS(=O)(=O)c3ccc4c5c(cccc35)C(=O)N4)c3ccccc32)c1C(=O)OC(C)C | -24 | 5 | -1 | 0 | 125 | / | / | /
CN(C)C(CN1C(=O)C2CC=CCC2C1=O)c1cn(C)c2ccccc12 (centres undefined) | -58 | 11 | 1 | -1 | 153* | 149* | 104 | 90
CCc1nnc(NC(=O)C2CCCN2C(=O)NC2CCCCC2)s1 (centres undefined) | 0 | -7 | -2 | 0 | 105 | / | / | /
Nc1cc(OCC(F)(F)F)cc([N+](=O)[O-])c1 | 17 | 12 | -1 | 0 | 89 | / | / | /
Cn1c(=O)c2c(nc(N3CCCC3)n2CC(O)CO)n(C)c1=O (centres undefined) | -42 | -6 | 1 | 3 | 141* | 104 | 111 | 105
Fc1ccc2nc(Nc3nc4c(F)cc(F)cc4s3)sc2c1 | -25 | -7 | -1 | 5 | 128 | / | / | /
Cc1ccc(N)c2c1OCCC2=O | -48 | 16 | 0 | 1 | 137* | 137* | 108 | 90
O=C(NC(=S)Nc1ccccc1N1CCCCC1)c1ccccc1 | -1 | -10 | 0 | 1 | 104 | / | / | /
CCN(CC)C(=O)CSc1ncnc2c1nnn2-c1ccc(F)cc1 | 10 | -7 | -1 | -1 | 92 | / | / | /
CCOc1ccc(NC(=S)N(CCc2ccncc2)C(C)C)cc1 | 1 | -8 | 1 | 0 | 103 | / | / | /
O=C(Nc1cc(-c2nc3ccccc3s2)ccc1Cl)c1ccc2c(c1)OCO2 | -36 | -5 | -2 | 1 | 138* | 137* | 120 | 127*
Cc1cc2ccc(C)c(C)c2nc1SCC(=O)c1cccs1 | -66 | 21 | -1 | 0 | 160* | 134* | 100 | 91
CC(C)CN(C(=O)COC(=O)CCc1c[nH]c2ccccc12)C1CCS(=O)(=O)C1 (centres undefined) | -10 | 1 | -3 | 0 | 113 | / | / | /
CCOc1ccc(/C=N/NC(=O)c2ccccc2NC(=O)c2ccc(OC)cc2)cc1 | 15 | 28 | 0 | 1 | 86 | / | / | /
COc1cccc(-c2nc(N3CCCCC3C)c3ccccc3n2)c1O (centres undefined) | -42 | 10 | -1 | 2 | 138* | 138* | 105 | 99

Assay outcomes from PubChem.
